From ChEMBL document CHEMBL3407337, “Molecular design, synthesis and biological research of novel pyridyl acridones as potent DNA-binding and apoptosis-inducing agents” (Eur J Med Chem, 2015)
The source made the active and inactive calls. No cut-off for these calls is given here.

Tests used:
HeLa = experiment: Antiproliferative activity against human HeLa cells after 48 hrs by MTT assay; assay type: functional, cell-based
In short: (§1)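 Adherent lines seeded at 6×10^3 cells/well and allowed 12 h attachment. Media: NCI-H520 and HeLa RPMI-1640; HepG2, MCF-7, CNE-2, A375, A172 and U118-MG DMEM; U251 MEM-EBSS; all with 10% FBS, 37 °C, 5% CO2. Dosed 48 h at final 50, 25, 10, 1 and 0.1 μM. MTT 4 h, formazan dissolved in DMSO, A490. IC50 from the dose series.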

Calf thymus DNA [1] = experiment: Binding affinity to calf thymus DNA at 10 uM after 5 mins by fluorescence emmission spectroscopic method; assay type: nucleic-acid assay; settings: Bos taurus
In short: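 Compound at final 10 μM in 5 mM Tris-HCl, 50 mM NaCl, pH 7.2. ct DNA added to final 0–100 μM. Incubated 5 min. Emission recorded with excitation 425 nm. F/F0 plotted against [DNA]/[compound].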

Bos taurus = species on record: Bos taurus; experiment: Displacement of ethidium bromide from calf thymus DNA assessed as quenching constant up to 30 uM after 5 mins by competitive binding fluorescence method
In short: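 EB final 10 μM with ct DNA 40 μM in Tris-HCl/50 mM NaCl, pH 7.2. Compound added at final 0, 5, 10, 20 and 30 μM. Incubated 5 min, excitation 366 nm, emission near 600 nm. Quenching constant from the Stern–Volmer fit F0/F = 1 + K[Q].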

MCF7 = experiment: Antiproliferative activity against human MCF7 cells after 48 hrs by MTT assay; assay type: functional, cell-based; settings: MCF7, 48 h; in short: as §1
K562 [2] = experiment: Induction of apoptosis in human K562 cells assessed as early apoptotic cells at 1 uM after 48 hrs by annexin V/PI staining based flow cytometry (reference value: 3.89 %); assay type: functional
K562 [3] = experiment: Induction of apoptosis in human K562 cells assessed as late apoptotic cells at 0.05 uM after 48 hrs by annexin V/PI staining based flow cytometry (reference value: 0.26 %); assay type: functional
U-251 = experiment: Antiproliferative activity against human U251 cells after 48 hrs by MTT assay; assay type: functional, cell-based; settings: U-251, 48 h; in short: as §1
K562 [4] = experiment: Induction of apoptosis in human K562 cells assessed as late apoptotic cells at 2.5 uM after 48 hrs by annexin V/PI staining based flow cytometry (reference value: 0.26 %); assay type: functional
NCI-H520 = experiment: Antiproliferative activity against human NCI-H520 cells after 48 hrs by MTT assay; assay type: functional, cell-based; settings: NCI-H520, 48 h; in short: as §1
K562 [5] = experiment: Induction of apoptosis in human K562 cells assessed as reduction in Bcl-XL protein expression at 1 uM after 36 hrs by Western blot analysis; assay type: functional, cell-based
In short: (§2)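 K562 cells in 6 cm dishes treated 36 h at various concentrations. Cells lysed on ice for 0.5 h and spun at 20,000 g. Protein measured by BCA. Lysates run on 12% SDS-PAGE and transferred to PVDF. Membranes blocked in 5% milk and probed overnight at 4 °C with primary antibody against cleaved caspase-9, -7, -3, cleaved PARP or Bcl-XL.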

K562 [6] = experiment: Induction of apoptosis in human K562 cells assessed as early apoptotic cells at 0.25 uM after 48 hrs by annexin V/PI staining based flow cytometry (reference value: 3.89 %); assay type: functional
HepG2 = experiment: Antiproliferative activity against human HepG2 cells after 48 hrs by MTT assay; assay type: functional, cell-based; settings: HepG2, 48 h; in short: as §1
K562 [7] = experiment: Induction of apoptosis in human K562 cells assessed as cleavage of PARP at 1 uM after 36 hrs by Western blot analysis; assay type: functional, cell-based; in short: as §2
K562 [8] = experiment: Antiproliferative activity against human K562 cells after 48 hrs by MTT assay; assay type: functional, cell-based; settings: K562, 48 h
In short: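 K562 suspension cells in RPMI-1640 with 10% FBS, 37 °C, 5% CO2. Seeded at 1.5×10^4 cells/well, exposed 48 h to final 50, 25, 10, 1 and 0.1 μM. MTT (5 mg/mL) added for 4 h at 37 °C. IC50 from the dose series.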

[9] = Antiproliferative activity against human U118MG cells after 48 hrs by MTT assay; assay type: functional, cell-based; settings: U-118-MG; in short: as §1
K562 [10] = experiment: Induction of apoptosis in human K562 cells assessed as cleavage of caspase-9 at 1 uM after 36 hrs by Western blot analysis; assay type: functional, cell-based; in short: as §2
K562 [11] = experiment: Induction of apoptosis in human K562 cells assessed as loss of mitochondrial membrane potential at 1 uM after 24 hrs by JC-1 staining based fluorescence microscopy; assay type: functional, cell-based
In short: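 K562 cells exposed to 1 μM for 24 h. Stained with a JC-1 kit and viewed by fluorescence microscopy (red aggregates versus green monomers). Untreated cells served as blank; CCCP at 10 μM as positive control.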

K562 [12] = experiment: Induction of apoptosis in human K562 cells after 48 hrs by annexin V/PI staining based flow cytometry; assay type: functional, cell-based
A-375 = experiment: Antiproliferative activity against human A375 cells after 48 hrs by MTT assay; assay type: functional, cell-based; settings: A-375, 48 h; in short: as §1
K562 [13] = experiment: Induction of apoptosis in human K562 cells assessed as late apoptotic cells at 0.5 uM after 48 hrs by annexin V/PI staining based flow cytometry (reference value: 0.26 %); assay type: functional
Calf thymus DNA [14] = experiment: Binding affinity to calf thymus DNA assessed as increase in DNA viscosity at 6 to 36 uM by viscosity method; assay type: nucleic-acid assay; settings: Bos taurus
In short: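 ct DNA at 200 μM in Tris-HCl buffer, compound at 6–36 μM, viscometer held at 25.0 °C. Flow times read in triplicate and averaged. η = (t−t0)/t0; (η/η0)^1/3 plotted against the compound:DNA ratio.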

[15] = Antiproliferative activity against human A172 cells after 48 hrs by MTT assay; assay type: functional, cell-based; settings: A 172, 48 h; in short: as §1
K562 [16] = experiment: Induction of apoptosis in human K562 cells assessed as cleavage of caspase-3 at 1 uM after 36 hrs by Western blot analysis; assay type: functional, cell-based; in short: as §2
K562 [17] = experiment: Induction of apoptosis in human K562 cells assessed as early apoptotic cells at 0.05 uM after 48 hrs by annexin V/PI staining based flow cytometry (reference value: 3.89 %); assay type: functional
K562 [18] = experiment: Induction of apoptosis in human K562 cells assessed as early apoptotic cells at 0.5 uM after 48 hrs by annexin V/PI staining based flow cytometry (reference value: 3.89 %); assay type: functional
K562 [19] = experiment: Induction of apoptosis in human K562 cells assessed as cleavage of caspase-7 at 1 uM after 36 hrs by Western blot analysis; assay type: functional, cell-based; in short: as §2
K562 [20] = experiment: Induction of apoptosis in human K562 cells assessed as late apoptotic cells at 0.25 uM after 48 hrs by annexin V/PI staining based flow cytometry (reference value: 0.26 %); assay type: functional
K562 [21] = experiment: Induction of apoptosis in human K562 cells assessed as late apoptotic cells at 1 uM after 48 hrs by annexin V/PI staining based flow cytometry (reference value: 0.26 %); assay type: functional

In the case of `Cc1cccc2c(=O)c3c(NCc4ccncc4)ccc(C(=O)NCCN(C)C)c3[nH]c12`, the IC50 (HeLa) is reported as 3790 nM, the Activity (Calf thymus DNA [1]) is reported as “Active” and the Kq (Bos taurus) is reported as 1 ×10⁴ /M. For the same compound, the IC50 (MCF7) was 2550 nM, the Activity (K562 [2]) was 27.06% and the Activity (K562 [3]) was 0.49%. For the same compound, the IC50 (U-251) was 790 nM, the Activity (K562 [4]) was 20.24% and the IC50 (NCI-H520) was 1030 nM. For the same compound, the Activity (K562 [5]) was “Active”, the Activity (K562 [6]) was 15.64% and the IC50 (HepG2) was 320 nM. The Activity (K562 [7]) was “Active”, the IC50 (K562 [8]) was 460 nM and the IC50 [9] was 1080 nM. The Activity (K562 [10]) was “Active”, the Activity (K562 [11]) was “Active” and the Activity (K562 [12]) was “Dose-dependent effect”. The IC50 (A-375) was 160 nM, the Activity (K562 [13]) was 2.13% and the Activity (Calf thymus DNA [14]) was “Active”. For the same compound, the IC50 [15] was 2200 nM, the Activity (K562 [16]) was “Active” and the Activity (K562 [17]) was 8.98%. For the same compound, the Activity (K562 [18]) was 23.13%, the Activity (K562 [19]) was “Active” and the Activity (K562 [20]) was 1.08%. It also gave an Activity (K562 [21]) of 7.54%.
